# Screens: PubChem BioAssay, SRMLSC
# This excerpt belongs to a sample that is enriched for hits.
# HCT116 PTEN-null = PTEN-deleted cell growth suppression; HCT116 PTEN-null viability, CellTiter-Glo, 60 h; hits give low values; viability, % at 10 µM; 1.2% of 140,000 active;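 active = viability at or below a set limit, 4 SD under the median of all tested compounds, cut at about 3.7% in these data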;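 also: PTEN knockout HCT116 line with beta catenin targeted HCT116 as companion control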
# bCat KO growth = beta-catenin-lacking colon tumor cell growth suppression; HCT116 beta-catenin knockout viability, CellTiter-Glo, 60 h; hits give low values; viability, % at 10 µM; 1.5% of 140,000 active; AID 818;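 active = viability at or under a set limit, the compound median less 4 SD, cut at about 6% in these data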;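 also: 0% = Hyamine 1622 control at 20 µM and 100% = untreated cell control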
# Lung fibro prol = blocks proliferation of human lung fibroblasts; LL 47 human lung fibroblast viability, ATP luminescence; hits give low values; viability, % at 10 µM; 1.1% of 85,000 active; AID 719;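 active = viability at or below 50% in the single dose screen; inactive = viability above 50%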;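 also: compound exposure lasted 72 h before the ATP readout; 100% = median luminescence of untreated cell-only wells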
#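 Material: human lung fibroblast line LL 47, low passage; Evaluation: viability percentage against median untreated-cell control; Buffer or medium: 15% FBS in IMEM; Incubation: 72 h compound exposure at 37 °C after overnight plating; Dosing: 0.1% DMSO in all compound wells; Measured by: CellTiter-Glo luminescence.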
# H69AR inhibit = growth inhibitors of human H69AR lung tumor cells. 6% of 85,000 active. H69AR lung tumor viability, ATP luminescence, 72 h; hits give low values. viability, % at 10 µM;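 active = viability at or below 40%; inactive = viability above 40%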;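 also: multidrug resistant small cell line overexpressing MRP-1 efflux transporter; 100% = mean luminescence of untreated control wells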
# HUVEC prolif 384 = human endothelial cell proliferation inhibition; HUVEC proliferation, CellTiter-Glo luminescence, 72 h; hits give low values; viability, % at 10 µM (by protocol); 1.1% of 86,000 active; AID 648;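 active = viability at or below 30%; inactive = viability above 30%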;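 also: 100% = median luminescence of DMSO-only cell control wells on each plate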
# * = called active by the depositor; x = no result shown.
SMILES,HCT116 PTEN-null,bCat KO growth,Lung fibro prol,H69AR inhibit,HUVEC prolif 384
O=C(NCC1CCCO1)/C(=C\c1ccc(Cl)cc1)NC(=O)c1ccccc1 (stereo unspecified),98,94,x,x,x
Cc1ccc(/C(N)=N/OC(=O)/C=C/c2ccccc2)cc1,85,87,95,100,98
Cc1c(O)nc(SCC(=O)Nc2ccc3c4c(cccc24)CC3)n(-c2ccc(F)cc2)c1=O,97,95,x,x,x
O=C(NCCN1CCOCC1)NC1(C(F)(F)F)Oc2ccccc2O1,74,77,88,18*,70
O=C(Nc1nnc(-c2ccccc2)o1)c1nc2ccccc2s1,x,x,90,29*,67
CCc1ccc2nc(NC(=O)c3cc(C)on3)sc2c1,25,31,75,17*,71
OCCCNc1nc(-c2ccc(Cl)cc2)nnc1-c1ccccc1,87,91,x,x,x
CC1OC23CCCCC2C(C#N)(C(=N)O3)C1(C#N)C#N (stereo unspecified),95,100,98,66,94
COc1ccccc1NC(=O)c1cc2ccc(O)cc2o/c1=N\O,95,104,96,36*,81
Cc1ccc(S(=O)(=O)N2CCN(C(C)C(=O)Nc3ccccc3-c3ccccc3)CC2)cc1 (stereo unspecified),84,80,x,x,x
COc1ccc(NC(=O)c2cccnc2Sc2ccccc2)c(OC)c1,103,105,x,x,x
CCOC(=O)N1CCC(NC(=O)c2ccc3c(c2)N(Cc2ccccc2)CCS3)CC1,68,55,88,45,84
O=C(Nc1cccc(S(=O)(=O)N2CCCCC2)c1)Nc1ccc(Cl)cc1Cl,1.4*,1.5*,x,x,x
CCOC(=O)c1ccc(-c2ccc(C3Nc4ccccc4C(=O)N3O)o2)cc1 (stereo unspecified),6,5.4*,x,x,x
CCCCN(CCCC)S(=O)(=O)c1ccc(NC(=O)Cc2cccs2)cc1,90,86,90,64,77
CCc1nnc(NC(=O)CSc2nc(C)c3c(c2C#N)CCCC3)s1,39,58,94,24*,59
Brc1ccc(OCc2nc(-c3ccccn3)n[nH]2)cc1,45,38,75,53,41
CCCC(=O)C1=C(O)C(C(=O)OC)C(C)(C)CC1=Nc1ccc(N)cc1 (stereo unspecified),87,89,97,81,95
Cc1ccc(-n2c(=O)c3c4c(sc3n3c(C)nnc23)COC(C(C)C)C4)cc1 (stereo unspecified),x,x,92,101,103
C=CCOc1c(Br)cc(CNc2ccc(NC(=O)C(C)C)c(OC)c2)cc1OCC,21,20,x,x,x
Cc1ccccc1Cn1nc(C)c(NC(=O)/C=C/c2cnn(C)c2)c1C,86,86,x,x,x
C=CCNC(=O)c1c2c(nc3ccccc13)-c1ccccc1CC2,80,94,x,x,x
CCOc1ccc(-c2cc(C(=O)N3CCN(c4ccccn4)CC3)c3ccccc3n2)cc1,22,20,57,18*,52
O=C(Cc1cccs1)Nc1nnc(SCc2ccc(C(F)(F)F)cc2)s1,105,88,x,x,x
CCOc1ccc(S(=O)(=O)Nc2cccc(Cl)c2)cc1,x,x,x,10*,55
SMILES,HCT116 PTEN-null,bCat KO growth,Lung fibro prol,H69AR inhibit,HUVEC prolif 384
Cc1ccccc1NC(=O)c1c(-c2ccccc2)noc1C,103,96,91,88,93
On1onc2c3cc(-c4ccccc4)nc3ccc21,1.2*,1.8*,23*,6.0*,40
CC(C)(C)C1CCc2c(sc(NC(=O)c3cccs3)c2C(N)=O)C1 (stereo unspecified),62,68,23*,34*,88
CN(C)CC(C(=O)c1ccccc1)c1ccccc1 (stereo unspecified),1.0*,1.4*,17*,0.1*,41
Cn1nc(C(=O)N2CCN(S(=O)(=O)/C=C/c3ccccc3)CC2)c2ccccc2c1=O,82,88,x,x,x
O=C(CSc1n[nH]c(=O)[nH]c1=O)N/N=C/c1ccccc1,93,99,x,x,x
Cc1cc2oc(=O)cc(CN3CCOCC3)c2cc1C,88,86,97,79,96
Cn1c(C(=O)NC2CCCCCC2)cc2c(=O)n(C)c3ccccc3c21,54,61,93,12*,60
COc1ccc2c3c(cccc13)NN=C2C,x,x,26*,26*,3.0*
COC(=O)CCSc1cc(NCCOC(C)=O)c([N+](=O)[O-])c2nonc12,96,96,x,x,x
CCOC(=O)c1c(C)c(C(=O)Nc2ccc3c(c2)OCCO3)c(C)n1C,69,77,95,54,90
Cc1cc(NC(=O)CN2CC(C)OC(C)C2)n(-c2nc3ccccc3s2)n1 (stereo unspecified),91,90,89,43,90
C[C@@H]1CC[C@H]2C(=O)N3[C@@H](CC[C@@H](C)[C@@H]3c3ccc(Br)cc3)C(=O)N2[C@H]1c1ccc(Br)cc1,47,60,x,x,x
CC(=O)OCCCNc1cc(SCc2ccco2)c2nonc2c1[N+](=O)[O-],3.5*,2.3*,x,x,x
Nc1nc2ccc(O)cc2s1,111,91,x,18*,97
O=C(Oc1ccccc1-c1nnco1)c1ccc(Cl)cc1,88,55,34*,43,98
CCCCCCCCCC(=O)N/N=C(\C)c1cccnc1,94,91,91,90,106
COc1ccc(-c2cc(C(=O)OCC(=O)Nc3cc(C)on3)c3ccccc3n2)cc1OC,92,81,x,x,x
N/C(=N\S(=O)(=O)c1cccs1)c1ccccc1,101,91,94,96,88
COc1ccc(-c2nnn(CC(=O)NCc3ccccc3)n2)cc1OC,86,86,92,95,99
Cc1[nH]c2ccccc2c1C1(O)C(=O)N(C(C)C)c2ccccc21 (stereo unspecified),95,95,91,47,92
NS(=O)(=O)c1ccc(Nc2nc(-c3ccc(O)cc3O)cs2)cc1,94,97,101,58,93
O=C(Nc1ccccc1C(=O)Nc1ccc2c(c1)OCO2)c1ccco1,92,96,90,34*,77
COc1ccc(N2CCN(S(=O)(=O)c3ccc(OC)cc3)CC2)cc1,84,92,95,97,98
COc1ccc(C(=O)Nc2nc3cc(OC)c(OC)cc3c(=O)[nH]2)cc1,13,17,78,13*,57
SMILES,HCT116 PTEN-null,bCat KO growth,Lung fibro prol,H69AR inhibit,HUVEC prolif 384
CSc1nc2c(c(-c3ccc(O)cc3)c1C#N)CCC2,68,78,94,26*,83
CC(=O)c1ccc(NC(=O)Nc2cccc(Cl)c2)cc1,50,61,99,5.0*,68
O=C(c1ccccc1)c1nc[nH]c1C(=O)Nc1ccccc1,25,25,71,24*,86
Cc1cc(C)n(-c2nc3c(c(=O)n(C)c(=O)n3C)n2Cc2cccc(Br)c2)n1,x,x,86,101,105
Cc1c(Cl)c(C(F)(F)F)nn1CC(=O)N1CCSCC1,105,97,x,x,x
O=C(NN=C1CCCCCCCCCCC1)c1cccc(S(=O)(=O)N2CCOCC2)c1,95,94,x,x,x
COc1ccc(C(=O)Oc2ccc(F)cc2C(=O)/C=C/c2ccc(OC)c(OC)c2)cc1,101,98,x,x,x
C=C1CC(C(=O)N/N=C/c2ccccc2)C1,105,86,x,x,x
Nc1c(C(=O)NCc2ccco2)c2nc3ccccc3nc2n1CCc1ccccc1F,72,77,95,27*,79
